Active and inactive are the calls of the source. The calls are words filed in the database; no cut-off is given here.
Legend:
SiHa [1] = assay: Induction of apoptosis in human SiHa cells assessed as increase in cleaved caspase-7 level incubated for 24 hrs by Western blot analysis; format: functional, cell-based; details: dose microM 0.6-2.4, time 24.0 hrs
Quadruplex DNA [2] = assay: Binding affinity to c-myc promoter G-quadruplex/i-motif in human SiHa cells assessed as reduction in c-myc mRNA level at 2.5 uM incubated for 24 hrs by qRT-PCR analysis; format: cell-based; parameters: scale not given: the % may be the effect or the level left
Procedure, shortened: (§1)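 SiHa cells at 0, 0.625, 1.25 and 2.5 μM for 24 h; DMSO control. Total RNA extracted with TRIzol. 1.5 μg RNA reverse-transcribed with oligo dT18 and M-MLV (42 °C 60 min). PCR of 30 cycles (95/58/72 °C), products run on 1.2% agarose. β-actin as internal control; three repeats.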

Quadruplex DNA [3] = assay: Binding affinity to 5'-biotin labeled c-myc promoter G-quadruplex DNA Pu27 (unknown origin) by UV titration method; format: nucleic-acid assay
SiHa [4] = assay: Induction of cell cycle arrest in human SiHa cells assessed as accumulation of cells at S phase at 0.30 uM after 24 hrs by propidium iodide staining based flow cytometry (reference value: 17.74%); format: functional; details: dose 0.3 µM
Quadruplex DNA [5] = assay: Binding affinity to c-myc mutated promoter G-quadruplex/i-motif (unknown origin) expressed in human SiHa cells assessed as reduction in c-myc transcription by measuring decrease in ratio of renilla/firefly luciferase activity at 0.025 to 0.1 uM after 48 hrs by dual-luciferase reporter assay; format: cell-based; details: dose microM 0.025-0.1, time 48.0 hrs
Procedure, shortened: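 SiHa cells transfected with 200 ng psiCHECK2 plasmid carrying wild-type, mutant or deleted c-myc promoter. Compounds added 8 h after transfection, then incubated 48 h at 37 °C. Cells washed with ice-cold PBS; Renilla/firefly activity ratio read by dual-luciferase assay.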

Quadruplex DNA [6] = assay: Binding affinity to c-myc promoter G-quadruplex/i-motif in human SiHa cells assessed as reduction in c-myc expression at 5 uM incubated for 24 hrs by Western blot analysis; format: cell-based; parameters: scale not given: the % may be the effect or the level left
[7] = Binding affinity to c-myc promoter i-motif DNA Py33 (unknown origin) at 20 uM by isothermal titration calorimetry
Procedure, shortened: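 ITC at 20 °C on degassed solutions. Cell held preformed DNA ([…]). Syringe held ligand in the same buffer (50 μM for Pu27, 20 μM for Py33). 28 injections of 10 μL at 4 min intervals. Heats of dilution from ligand-into-buffer runs subtracted before model fitting.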

[8] = Stabilization of c-myc promoter i-motif DNA Py33 (unknown origin) assessed as reduction in appearance of random coil confirmation at pH 5.5 by CD spectroscopy
Procedure, shortened: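 Py33 at 1 µM in 1× BPES pH 5.5 (pH 6.8 random-coil reference), with or without ligand. Annealed at 95 °C for 5 min, cooled, kept at 4 °C overnight. CD spectra in a 4 mm cuvette over 230–350 nm, three scans averaged, buffer-corrected; peaks followed at 288 and 260 nm.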

[9] = Toxicity in BALB/c nude mouse xenografted with human SiHa cells assessed as effect on liver weight at 15 mg/kg, ip administered once per 2 days for 18 days; format: organism-based; details: in vivo, 432 h, time 18 day
Procedure, shortened: (§2)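 SiHa tumour fragments passaged from donor mice implanted in the underarm of female BALB/c nude mice (six per group). Compound given at 15 mg/kg ip once every two days for 18 days, with saline and cisplatin 0.2 mg/kg control groups. Body weight recorded every two days; at day 18 mice were sacrificed and organs weighed.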

SiHa [10] = assay: Induction of cell cycle arrest in human SiHa cells assessed as accumulation of cells at G2/M phase at 0.15 uM after 24 hrs by propidium iodide staining based flow cytometry (reference value: 29.71%); format: functional
SiHa [11] = assay: Induction of cell cycle arrest in human SiHa cells assessed as accumulation of cells at G0/G1 phase at 0.30 uM after 24 hrs by propidium iodide staining based flow cytometry (reference value: 42.28%); format: functional; details: dose 0.3 µM
Quadruplex DNA [12] = assay: Stabilization of c-myc promoter G-quadruplex DNA Pu27 (unknown origin) by 1H NMR spectra analysis; format: nucleic-acid assay
Procedure, shortened: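 1D ¹H NMR titration with water suppression at 25 °C on a 600 MHz spectrometer. DNA at 0.5 mM in 10% D₂O/90% H₂O: Pu27 in 10 mM Tris-HCl pH 7.4, Py33 in 1× BPES pH 6.4. Annealed at 95 °C for 5 min before titration; ligand stock in d₆-DMSO.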

Raji = assay: Induction of cell cycle arrest in human Raji cells assessed as accumulation of cells at G2/M phase at 0.15 to 0.6 uM after 24 hrs by propidium iodide staining based flow cytometry; format: functional; details: dose microM 0.15-0.6, time 24.0 hrs
CA46 = assay: Induction of apoptosis in human CA46 cells at 0.6 to 2.4 uM after 24 hrs by propidium iodide staining based flow cytometry; format: functional, cell-based; details: dose microM 0.6-2.4, time 24.0 hrs
SiHa [13] = assay: Antitumor activity against human SiHa cells xenografted in BALB/c nude mouse assessed as reduction in tumor weight at 15 mg/kg, ip administered once per 2 days for 18 days relative to control; format: functional; parameters: scale not given: the % may be the effect or the level left; details: time 18 day
Procedure, shortened: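 SiHa tumor fragments from donor xenografts (grown to about 1,000 mm³) implanted in the underarm of female BALB/c nude mice; six per group. Dosed ip once every two days for 18 days, saline as negative control, cisplatin 0.2 mg/kg as positive control. Tumor volume = length × width²/2. Tumors weighed at sacrifice.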

[14] = Toxicity in BALB/c nude mouse xenografted with human SiHa cells assessed as effect on body weight at 15 mg/kg, ip administered once per 2 days for 18 days; format: organism-based; details: in vivo, 432 h, time 18 day; procedure, shortened: as §2
SiHa [15] = assay: Inhibition of cell invasion in human SiHa cells at 0.5 uM by transwell assay relative to control; format: functional
Procedure, shortened: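 Transwell assay: SiHa cells incubated 24 h with 0.5 µM compound. Cell […] through the transwell was compared with an untreated control.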

SiHa [16] = assay: Induction of cell cycle arrest in human SiHa cells assessed as accumulation of cells at G0/G1 phase at 0.15 uM after 24 hrs by propidium iodide staining based flow cytometry (reference value: 42.28%); format: functional
SiHa [17] = assay: Inhibition of colony formation in human SiHa cells at 0.5 to 2 uM incubated for 9 days by crystal violet staining; format: functional, cell-based; details: dose microM 0.5-2, time 9.0 day
Procedure, shortened: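 SiHa cells seeded at 500/well, pre-cultured 24 h at 37 °C/5% CO₂, then treated 9 days with compound at several concentrations. Cells washed with PBS, fixed 10 min in ice-cold methanol, stained 30 min with 0.5% crystal violet, dried and photographed.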

Quadruplex DNA [18] = assay: Binding affinity to c-myc promoter G-quadruplex/i-motif in human SiHa cells assessed as reduction in c-myc expression at 1.25 uM incubated for 24 hrs by Western blot analysis; format: cell-based; parameters: scale not given: the % may be the effect or the level left
Procedure, shortened: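 SiHa cells treated 24 h at 0, 0.625, 1.25 and 2.5 μM, then lysed in buffer with 1 mM PMSF. Protein measured by BCA, equal loads run on 8% gel and blotted to PVDF. Probed with anti-c-MYC and anti-β-actin (loading control), HRP anti-rabbit secondary, chemiluminescence read-out.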

Quadruplex DNA [19] = assay: Binding affinity to c-myc promoter G-quadruplex/i-motif in human SiHa cells assessed as reduction in c-myc mRNA level incubated for 24 hrs by qRT-PCR analysis; format: cell-based; details: dose microM 0.625-2.5, time 24.0 hrs; procedure, shortened: as §1

For `Cc1ccc2nc3ccc(C)cc3c(NCCCNCCNCCCNc3c4cc(C)ccc4nc4ccc(C)cc34)c2c1`, the Activity (SiHa [1]) was “Dose-dependent effect”, the Activity (Quadruplex DNA [2]) was < 76.9% and the Activity (Quadruplex DNA [3]) was “Active”. The Activity (SiHa [4]) was 15.22%, the Activity (Quadruplex DNA [5]) was “inactive” and the Activity (Quadruplex DNA [6]) was < 92.2%. The Kd [7] was 650 nM, the Activity [8] was “Active” and the Activity [9] was “Non-Toxic”. For the same compound, the Activity (SiHa [10]) was 34.13%, the Activity (SiHa [11]) was 30.44% and the Activity (Quadruplex DNA [12]) was “Active”. The Activity (Raji) was “Active”, the Activity (CA46) was “inactive” and the Activity (SiHa [13]) was 41.6%. For the same compound, the Activity [14] was “Non-Toxic”, the inhibition at 0.5 µM (SiHa [15]) was 85% and the Activity (SiHa [16]) was 37.96%. For the same compound, the inhibition (SiHa [17]) was “Active”, the Activity (Quadruplex DNA [18]) was < 39.8% and the Activity (Quadruplex DNA [19]) was “Dose-dependent effect”.
